# Assay results reported in ChEMBL document CHEMBL5649170, “Sustained microglial depletion with CSF1R inhibitor impairs parenchymal plaque development in an Alzheimer's disease model” (Nat Commun, 2019).
# Active and inactive are the calls of the source. The calls are words filed in the database; no cut-off is given here.
# Legend:
# Aurora kinase C = Aurora kinase C (Homo sapiens, UniProt Q9UQB9); experiment: Inhibition of AURKC (unknown origin)
# [1] = target: Serine/threonine-protein kinase MRCK alpha (Homo sapiens, UniProt Q5VT25); experiment: Inhibition of CDC42_BPA (unknown origin)
# Ephrin type-A receptor 5 = Ephrin type-A receptor 5 (Homo sapiens, UniProt P54756); experiment: Inhibition of EPHA5 (unknown origin)
# [2] = target: Interleukin-1 receptor-associated kinase 4 (Homo sapiens, UniProt Q9NWZ3); experiment: Inhibition of IRAK4 (unknown origin)
# [3] = target: Tyrosine-protein kinase Lyn (Homo sapiens, UniProt P07948); experiment: Inhibition of LYN_A (unknown origin)
# [4] = target: Serine/threonine-protein kinase pim-2 (Homo sapiens, UniProt Q9P1W9); experiment: Inhibition of PIM2 (unknown origin)
# [5] = target: Ribosomal protein S6 kinase alpha-2 (Homo sapiens, UniProt Q15349); experiment: Inhibition of RPS6KA2 (unknown origin)
# [6] = Cmax in male rat at 45 mg/kg, po administered as single dose via gavage; assay type: ADME, organism-based; conditions: in vivo
# Mus musculus [7] = experiment: Antialzheimer activity in wildtype mouse assessed as number of Iba positive cells per FOV in […] cortex at 1200 ppm administered as rodent chow starting from 1.5 months and measured after 7 months (reference value: 322 to 632); assay type: functional; conditions: route po, time 5.5 months, 4015 h
# [8] = Toxicity in wildtype mouse assessed as number of entries to perimeter zone at 1200 ppm administered as rodent chow for 10 to 24 weeks by Open field test (reference value: 20 to 64); conditions: in vivo, po, time 10-24 weeks
# Mus musculus [9] = experiment: Antialzheimer activity in 5XFAD mouse assessed as number of GFAP positive cell per FOV in retro spinal cortex at 1200 ppm administered as rodent chow for 10 to 24 weeks by immunolabelling based confocal microscopic analysis (reference value: 217 to 477); assay type: functional; conditions: route po, time 10-24 weeks
# Mus musculus [10] = experiment: Antialzheimer activity in 5XFAD mouse assessed as number of plaques in subiculum at 1200 ppm administered as rodent chow starting from 1.5 months and measured after 7 months by immunolabeling based confocal microscopic analysis (reference value: 139 to 212); assay type: functional; conditions: route po, time 5.5 months, 4015 h
# Mus musculus [11] = experiment: Antialzheimer activity in 5XFAD mouse assessed as reduction in myeloid cell numbers in subiculum at 1200 ppm administered as rodent chow starting from 1.5 months and measured after 7 months by immunolabeling based confocal microscopic analysis relative to control; assay type: functional; parameters: scale not given: the % may be the effect or the level left; conditions: route po, time 5.5 months, 4015 h
# [12] = Effect on Siglech gene expression in wild type mouse hippocampus at 1200 ppm administered as rodent chow starting from 1.5 months and measured after 7 months by RNA-Seq analysis (reference value: 3.309 to 4.234 RPKM); assay type: functional; conditions: route po, time 5.5 months, 4015 h
# [13] = Effect on Spi1 gene expression in 5XFAD mouse thalamus at 1200 ppm administered as rodent chow starting from 1.5 months and measured after 7 months by RNA-Seq analysis (reference value: 2.107 to 3.285 RPKM); assay type: functional; conditions: route po, time 5.5 months, 4015 h
# [14] = Effect on Cst7 gene expression in 5XFAD mouse hippocampus at 1200 ppm administered as rodent chow starting from 1.5 months and measured after 7 months by RNA-Seq analysis (reference value: 14.615 to 34.909 RPKM); assay type: functional; conditions: route po, time 5.5 months, 4015 h
# [15] = Effect on Zfp286 gene expression in wildtype mouse hippocampus assessed as percent change in Reads Per kilo base per Million mapped reads at 1200 ppm administered as rodent chow starting from 1.5 months and measured after 7 months by RNA-Seq analysis (reference value: 85.126 to 114.292 %); assay type: functional; conditions: route po, time 5.5 months, 4015 h
# Mus musculus [16] = experiment: Prevention of Hgf gene downregulation in 5XFAD mouse hippocampus at 1200 ppm administered as rodent chow starting from 1.5 months and measured after 7 months by Nanostring analysis; assay type: functional, tissue-based; conditions: route po, time 5.5 months
# Mus musculus [17] = experiment: Antialzheimer activity in 5XFAD mouse assessed as number of This-S positive cells per FOV in […] cortex at 1200 ppm administered as rodent chow starting from 1.5 months to 4 months followed by compound removal and measured after 1 months by immunolabelling based confocal microscopic analysis (reference value: 63 to 124); assay type: functional; conditions: route po, time 2.5 months, 1825 h
# Method in brief: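 For the repopulation paradigm, 5xFAD mice ate 1200 ppm PLX5622 chow from 1.5 to 4 months of age. Inhibitor chow was then withdrawn, and brains were examined one month later. Sections were stained with Thio-S and immunolabeled for IBA1, then analysed by confocal microscopy in cortical regions.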
# Mus musculus [18] = experiment: Antialzheimer activity in 5XFAD mouse assessed as number of GFAP positive cells per FOV at 1200 ppm administered as rodent chow starting from 1.5 months to 4 months followed by compound removal and measured after 1 month by immunolabeling based confocal microscopic analysis (reference value: 20 to 71); assay type: functional; conditions: route po, time 2.5 months, 1825 h
# [19] = target: T1, Macrophage colony-stimulating factor 1 receptor (Mus musculus) (UniProt P09581); experiment: In vivo inhibition of CSF1R in 5XFAD mouse assessed as appearance of CAA in […] cortex at 600 ppm administered as rodent chow starting from 1.5 months and measured after 5 months by immunolabeling based confocal microscopic analysis; conditions: route po, time 3.5 months
# T1 sequence (whole entry): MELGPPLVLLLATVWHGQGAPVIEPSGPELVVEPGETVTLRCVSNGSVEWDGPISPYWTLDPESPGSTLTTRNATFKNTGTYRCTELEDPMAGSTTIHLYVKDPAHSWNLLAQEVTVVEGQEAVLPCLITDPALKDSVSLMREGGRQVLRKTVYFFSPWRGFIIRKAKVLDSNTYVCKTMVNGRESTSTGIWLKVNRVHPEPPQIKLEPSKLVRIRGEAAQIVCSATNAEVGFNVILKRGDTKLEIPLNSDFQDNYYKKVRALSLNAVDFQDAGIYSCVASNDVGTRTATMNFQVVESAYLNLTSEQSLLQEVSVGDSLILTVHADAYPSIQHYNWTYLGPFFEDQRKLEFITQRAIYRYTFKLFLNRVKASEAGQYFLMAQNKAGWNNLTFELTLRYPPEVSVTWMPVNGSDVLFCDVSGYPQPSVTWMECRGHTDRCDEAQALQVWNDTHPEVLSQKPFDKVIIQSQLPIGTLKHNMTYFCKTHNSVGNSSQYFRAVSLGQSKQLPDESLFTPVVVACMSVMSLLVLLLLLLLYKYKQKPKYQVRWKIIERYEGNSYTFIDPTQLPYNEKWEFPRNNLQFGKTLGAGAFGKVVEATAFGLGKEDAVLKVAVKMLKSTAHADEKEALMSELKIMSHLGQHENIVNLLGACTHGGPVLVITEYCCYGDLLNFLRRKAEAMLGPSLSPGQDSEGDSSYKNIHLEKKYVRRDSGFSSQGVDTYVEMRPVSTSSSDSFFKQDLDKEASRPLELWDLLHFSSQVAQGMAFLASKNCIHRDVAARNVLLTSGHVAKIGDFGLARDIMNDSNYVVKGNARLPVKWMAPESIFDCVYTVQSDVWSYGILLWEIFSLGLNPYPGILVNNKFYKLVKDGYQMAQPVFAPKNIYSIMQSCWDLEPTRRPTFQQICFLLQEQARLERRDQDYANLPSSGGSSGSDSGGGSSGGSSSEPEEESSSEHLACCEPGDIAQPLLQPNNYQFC
# Aurora kinase C, sequence (Q9UQB9 whole entry): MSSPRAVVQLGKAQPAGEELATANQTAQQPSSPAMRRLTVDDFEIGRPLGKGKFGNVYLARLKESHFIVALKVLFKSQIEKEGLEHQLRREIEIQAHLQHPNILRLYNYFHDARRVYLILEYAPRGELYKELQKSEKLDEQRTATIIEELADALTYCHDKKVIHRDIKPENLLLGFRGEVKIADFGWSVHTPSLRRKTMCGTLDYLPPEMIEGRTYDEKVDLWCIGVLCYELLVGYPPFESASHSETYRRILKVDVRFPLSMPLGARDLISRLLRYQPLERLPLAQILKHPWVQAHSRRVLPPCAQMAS
# Tyrosine-protein kinase Lyn, sequence (P07948 whole entry): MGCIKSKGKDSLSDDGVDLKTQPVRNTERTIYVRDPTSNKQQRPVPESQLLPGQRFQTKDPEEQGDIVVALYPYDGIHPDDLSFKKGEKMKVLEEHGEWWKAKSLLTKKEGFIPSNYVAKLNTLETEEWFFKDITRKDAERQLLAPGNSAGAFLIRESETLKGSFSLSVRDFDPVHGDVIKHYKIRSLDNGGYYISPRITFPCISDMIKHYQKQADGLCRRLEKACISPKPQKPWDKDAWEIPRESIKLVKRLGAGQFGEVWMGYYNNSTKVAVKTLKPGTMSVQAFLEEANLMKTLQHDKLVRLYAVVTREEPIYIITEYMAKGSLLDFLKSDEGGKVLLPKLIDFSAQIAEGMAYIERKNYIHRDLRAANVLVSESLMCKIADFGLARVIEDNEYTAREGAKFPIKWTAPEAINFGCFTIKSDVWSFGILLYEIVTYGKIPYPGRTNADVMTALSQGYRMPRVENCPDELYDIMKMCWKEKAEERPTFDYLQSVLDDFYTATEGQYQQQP
# Ribosomal protein S6 kinase alpha-2, sequence (Q15349 whole entry): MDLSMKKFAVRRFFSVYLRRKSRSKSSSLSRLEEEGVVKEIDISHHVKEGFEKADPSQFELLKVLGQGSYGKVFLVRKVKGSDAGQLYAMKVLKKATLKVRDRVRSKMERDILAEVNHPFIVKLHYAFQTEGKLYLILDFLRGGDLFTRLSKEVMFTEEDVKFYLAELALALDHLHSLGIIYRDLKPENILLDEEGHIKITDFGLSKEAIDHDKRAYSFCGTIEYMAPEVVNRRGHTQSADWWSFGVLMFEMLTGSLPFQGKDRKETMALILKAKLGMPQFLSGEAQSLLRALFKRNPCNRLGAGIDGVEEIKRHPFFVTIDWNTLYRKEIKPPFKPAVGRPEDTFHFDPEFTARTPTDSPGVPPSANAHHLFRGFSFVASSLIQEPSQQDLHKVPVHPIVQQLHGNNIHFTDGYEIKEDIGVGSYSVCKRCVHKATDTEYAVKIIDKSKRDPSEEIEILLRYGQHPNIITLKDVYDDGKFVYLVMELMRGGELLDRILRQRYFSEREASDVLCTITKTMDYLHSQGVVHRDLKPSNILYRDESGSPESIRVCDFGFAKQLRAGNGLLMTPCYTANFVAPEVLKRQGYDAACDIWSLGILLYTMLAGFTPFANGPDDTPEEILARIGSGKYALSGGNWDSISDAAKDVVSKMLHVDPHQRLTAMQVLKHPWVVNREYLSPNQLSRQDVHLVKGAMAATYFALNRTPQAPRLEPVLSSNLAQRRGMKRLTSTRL
# Ephrin type-A receptor 5, sequence (P54756 whole entry): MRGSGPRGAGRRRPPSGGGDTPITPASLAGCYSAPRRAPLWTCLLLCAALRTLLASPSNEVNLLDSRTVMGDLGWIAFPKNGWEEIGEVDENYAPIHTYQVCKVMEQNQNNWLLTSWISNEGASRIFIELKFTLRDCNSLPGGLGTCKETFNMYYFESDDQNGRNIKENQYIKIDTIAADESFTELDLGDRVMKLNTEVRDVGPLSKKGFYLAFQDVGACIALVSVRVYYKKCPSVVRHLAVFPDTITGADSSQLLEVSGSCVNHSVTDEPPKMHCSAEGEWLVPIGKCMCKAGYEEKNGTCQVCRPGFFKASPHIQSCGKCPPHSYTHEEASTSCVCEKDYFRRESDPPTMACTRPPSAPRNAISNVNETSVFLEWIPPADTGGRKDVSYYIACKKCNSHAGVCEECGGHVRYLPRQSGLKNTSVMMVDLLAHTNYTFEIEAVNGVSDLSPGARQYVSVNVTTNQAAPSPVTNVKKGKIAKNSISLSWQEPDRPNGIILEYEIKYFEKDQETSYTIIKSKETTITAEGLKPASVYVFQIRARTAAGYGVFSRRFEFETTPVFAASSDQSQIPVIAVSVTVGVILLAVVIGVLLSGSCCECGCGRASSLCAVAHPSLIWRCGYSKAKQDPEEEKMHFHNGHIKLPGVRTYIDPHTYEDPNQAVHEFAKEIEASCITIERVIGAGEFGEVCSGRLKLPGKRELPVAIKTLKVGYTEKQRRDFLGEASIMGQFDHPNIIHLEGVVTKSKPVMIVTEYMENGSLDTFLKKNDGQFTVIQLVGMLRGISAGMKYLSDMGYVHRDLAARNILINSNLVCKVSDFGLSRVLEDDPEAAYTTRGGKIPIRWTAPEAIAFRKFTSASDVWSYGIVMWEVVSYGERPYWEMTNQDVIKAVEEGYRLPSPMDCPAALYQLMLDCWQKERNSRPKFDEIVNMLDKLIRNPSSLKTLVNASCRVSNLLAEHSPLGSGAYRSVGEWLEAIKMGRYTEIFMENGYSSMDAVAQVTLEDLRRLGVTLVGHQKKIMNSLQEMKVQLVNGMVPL
# Serine/threonine-protein kinase pim-2, sequence (Q9P1W9 whole entry): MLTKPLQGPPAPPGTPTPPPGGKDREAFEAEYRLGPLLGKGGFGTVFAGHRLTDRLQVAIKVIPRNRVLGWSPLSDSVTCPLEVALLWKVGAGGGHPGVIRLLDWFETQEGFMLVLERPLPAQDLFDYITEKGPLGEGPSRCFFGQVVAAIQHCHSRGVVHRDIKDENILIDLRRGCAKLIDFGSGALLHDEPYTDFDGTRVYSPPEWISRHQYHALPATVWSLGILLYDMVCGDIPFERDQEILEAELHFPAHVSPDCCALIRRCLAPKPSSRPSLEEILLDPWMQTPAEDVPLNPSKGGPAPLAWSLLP
# Interleukin-1 receptor-associated kinase 4, sequence (Q9NWZ3 whole entry): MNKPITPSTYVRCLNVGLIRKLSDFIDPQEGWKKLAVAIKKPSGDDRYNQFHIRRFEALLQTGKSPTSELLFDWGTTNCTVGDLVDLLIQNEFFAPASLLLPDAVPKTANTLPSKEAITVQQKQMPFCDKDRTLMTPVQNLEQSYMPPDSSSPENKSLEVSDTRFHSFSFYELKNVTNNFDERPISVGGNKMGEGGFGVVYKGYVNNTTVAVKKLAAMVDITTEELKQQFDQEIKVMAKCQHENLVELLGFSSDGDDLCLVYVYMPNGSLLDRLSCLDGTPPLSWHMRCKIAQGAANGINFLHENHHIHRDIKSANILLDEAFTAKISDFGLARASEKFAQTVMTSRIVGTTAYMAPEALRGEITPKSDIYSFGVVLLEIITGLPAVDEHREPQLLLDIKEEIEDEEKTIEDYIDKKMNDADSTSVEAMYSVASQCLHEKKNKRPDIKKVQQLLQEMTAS
compound,measurement,setting,value
COc1ncc(F)cc1CNc1ccc(Cc2c[nH]c3ncc(C)cc23)c(F)n1 [PLX-5622],IC50,Aurora kinase C,1000 nM
same,IC50,[1],> 1000 nM
same,IC50,Ephrin type-A receptor 5,> 1000 nM
same,IC50,[2],> 1000 nM
same,IC50,[3],> 1000 nM
same,IC50,[4],> 1000 nM
same,IC50,[5],> 1000 nM
same,Cmax,[6],12000 ng/mL
same,Activity,Mus musculus [7],0
same,Activity,[8],13
same,Activity,Mus musculus [9],92
same,Activity,Mus musculus [10],97
same,Activity,Mus musculus [11],77%
same,Activity,[12],0 RPKM
same,Activity,[13],0 RPKM
same,Activity,[14],2.289 RPKM
same,Activity,[15],76.544%
same,Activity,Mus musculus [16],Active
same,Activity,Mus musculus [17],60
same,Activity,Mus musculus [18],10
FC(F)(F)c1ccc(CNc2ccc(Cc3c[nH]c4ncc(Cl)cc34)cn2)cn1 [PEXIDARTINIB],inhibition,[19],Active
